In test [1] the test system is Mus musculus. Kind of test: Sleep modulation activity in mouse assessed as increase in time spent in wakefulness at 40 mg/kg, ip measured after 4 hrs post injection. It counts as functional, organism-based. In short, it runs like this:
(§1)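 Twelve-month-old mice implanted under ketamine/xylazine with telemetric EEG/EMG electrodes, and allowed 7–10 days or more to recover. They were housed on 12-h light/dark (lights on 06:00) at 21–22°C. Counterbalanced crossover: 40 mg/kg i.p. in 0.3 ml saline or saline, given at ZT 4–4.5, at least 48 h apart. Manual 10-s epoch scoring (wake/NREM/REM) over 0–4 h gave % time, transitions, episode number and duration. Mean ± SEM.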

The test system of test [2] is Mus musculus. Briefly: Sleep modulation activity in mouse assessed as decrease in time spent in non-rapid eye movement sleep at 40 mg/kg, ip measured after 4 hrs post injection. In kind it is functional, organism-based. The method in brief:
as §1

The subject of test [3] is Mus musculus. Briefly: Sleep modulation activity in mouse assessed as decrease in time spent in rapid eye movement sleep at 40 mg/kg, ip measured after 4 hrs post injection. In kind it is functional, organism-based. In short, it runs like this:
as §1

Test [4] deals with Mus musculus. Kind of test: Sleep modulation activity in mouse assessed as reduction in transition between states by measuring stabilization of reduced sleep/wake fragmentation at 40 mg/kg, ip measured after 4 hrs post injection. In kind it is functional, organism-based. In short, it runs like this: as §1
For test [5], the system named is Mus musculus. Kind of test: Sleep modulation activity in mouse assessed as effect on number of episodes of rapid eye movement sleep at 40 mg/kg, ip measured after 4 hrs post injection. In kind it is functional, organism-based. In short, it runs like this:
as §1

Test [6] concerns Mus musculus. Briefly: Sleep modulation activity in mouse assessed as reduction in number of episodes of wake at 40 mg/kg, ip measured after 4 hrs post injection.
Test [7] relates to Mus musculus. Briefly: Sleep modulation activity in mouse assessed as reduction in number of episodes of non-rapid eye movement sleep at 40 mg/kg, ip measured after 4 hrs post injection.
The target of test [8] is T1, Orexin receptor type 2 (Homo sapiens, UniProt O43614).
T1 sequence (O43614 whole entry): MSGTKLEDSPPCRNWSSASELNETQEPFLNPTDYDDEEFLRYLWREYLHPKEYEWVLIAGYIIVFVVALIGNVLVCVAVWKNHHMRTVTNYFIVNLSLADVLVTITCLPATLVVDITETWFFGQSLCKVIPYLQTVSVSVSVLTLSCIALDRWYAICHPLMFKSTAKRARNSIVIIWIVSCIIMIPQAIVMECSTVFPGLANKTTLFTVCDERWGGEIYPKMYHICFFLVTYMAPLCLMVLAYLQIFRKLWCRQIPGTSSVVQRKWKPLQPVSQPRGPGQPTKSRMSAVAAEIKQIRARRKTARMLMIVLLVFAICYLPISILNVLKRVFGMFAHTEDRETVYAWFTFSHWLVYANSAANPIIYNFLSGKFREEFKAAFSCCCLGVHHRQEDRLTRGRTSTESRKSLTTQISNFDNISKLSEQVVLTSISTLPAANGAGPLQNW
Kind of test: Agonist activity at human OX2R stably expressed in CHO RD-HGA16 cells assessed as fluorescence changes measured after 30 mins by calcium mobilization assay. It counts as functional, cell-based. For orientation: A change in cytosolic calcium serves as a functional read-out for many receptors and channels.

For test [9], the target named is T2, Orexin/Hypocretin receptor type 1 (Homo sapiens, UniProt O43613).
T2 sequence (O43613 whole entry): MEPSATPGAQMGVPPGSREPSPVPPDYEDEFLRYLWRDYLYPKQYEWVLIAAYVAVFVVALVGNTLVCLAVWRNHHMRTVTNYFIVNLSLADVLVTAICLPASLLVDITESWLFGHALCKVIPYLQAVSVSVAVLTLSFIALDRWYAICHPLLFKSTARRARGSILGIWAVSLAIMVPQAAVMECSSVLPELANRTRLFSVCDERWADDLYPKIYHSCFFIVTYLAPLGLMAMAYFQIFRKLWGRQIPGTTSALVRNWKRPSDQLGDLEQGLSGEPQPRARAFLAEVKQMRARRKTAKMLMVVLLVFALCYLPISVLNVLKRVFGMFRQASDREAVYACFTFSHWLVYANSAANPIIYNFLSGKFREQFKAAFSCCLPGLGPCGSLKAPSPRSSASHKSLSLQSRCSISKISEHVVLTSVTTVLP
Kind of test: Agonist activity at human OX1R stably expressed in CHO RD-HGA16 cells assessed as fluorescence changes measured after 30 mins by calcium mobilization assay. In kind it is functional, cell-based.

The target in test [10] is T2, Orexin/Hypocretin receptor type 1. Briefly: Agonist activity at human OX1R stably expressed in CHO cells. In kind it is functional, cell-based, CHO-RD-HGA16.
Test [11] concerns Mus musculus. Kind of test: Sleep modulation activity in mouse assessed as increase in time spent in wakefulness during light phase at 30 to 300 nmol, icv measured up to 3 hrs of post injection. It counts as functional, organism-based. The conditions noted are these: dose 30-300 nmol, time hrs <=3.
Test [12] deals with Mus musculus. Briefly: Sleep modulation activity in mouse assessed as decrease in time spent in non-rapid eye movement sleep during light phase at 30 to 300 nmol, icv measured up to 3 hrs of post injection. It counts as functional, organism-based. The conditions noted are these: dose 30-300 nmol, time hrs <=3.
Test [13] relates to Mus musculus. Kind of test: Sleep modulation activity in mouse assessed as increase in time spent in wakefulness during light phase at 20 mg/kg, ip measured up to 6 hrs of post injection. It counts as functional, organism-based. To be noted: time hrs <=6.
For test [14], the system named is Mus musculus. Kind of test: Sleep modulation activity in mouse assessed as increase in time spent in rapid eye movement sleep during light phase at 20 mg/kg, ip measured up to 6 hrs of post injection. The conditions noted are these: time hrs <=6. In kind it is functional, organism-based.
In test [15] the test system is Mus musculus. Kind of test: Sleep modulation activity in mouse assessed as increase in time spent in wakefulness during light phase at 40 to 60 mg/kg, ip measured up to 3 hrs of post injection. The conditions noted are these: dose 40-60 mg/kg, time hrs <=3.
The test system of test [16] is Mus musculus. Briefly: Sleep modulation activity in mouse assessed as decrease in time spent in rapid eye movement sleep during light phase at 40 to 60 mg/kg, ip measured up to 3 hrs of post injection. The conditions noted are these: dose 40-60 mg/kg, time hrs <=3.
Test [17] deals with T1, Orexin receptor type 2. Kind of test: Agonist activity at human OX2R stably expressed in CHO cells. In kind it is functional, cell-based, CHO-RD-HGA16.

Results on 18 molecules are retold here after ChEMBL document CHEMBL5029148, “Discovery of Arylsulfonamides as Dual Orexin Receptor Agonists” (J Med Chem, 2021).

Activity calls are given as the source filed them. No cut-off for these calls is given here. Where only a bound is given, the exact number is not on record here.

In the case of `COc1ccc(-c2cccc(C(=O)N(C)Cc3ccncc3)c2)cc1S(=O)(=O)Nc1cccc(NCCNC(=O)c2cccc(C)c2)c1`, the result in test [1], in test [2], in test [3], in test [4], in test [6] and in [7] was Active. Also, in [5], the result was inactive.
For the molecule `COc1ccc(CCC(=O)N(C)C)cc1S(=O)(=O)Nc1cccc(NCCNC(=O)c2cccc(C)c2)c1`, the EC50 in test [8] was greater than 10 µM.
Regarding `COc1ccc(-c2cccc(C(=O)NCCN(C)C)c2)cc1S(=O)(=O)Nc1cccc(NCCNC(=O)c2cccc(C)c2)c1`, the EC50 in test [9] was greater than 10 µM.
In the case of `COc1ccc(-c2csc(C(=O)N(C)C)c2)cc1S(=O)(=O)Nc1cccc(NCCNC(=O)c2cccc(C)c2)c1`, in [8], the EC50 was determined as 0.166 µM.
For `COc1ccc(/C=C/C(=O)N(C)C)cc1S(=O)(=O)Nc1cccc(NCCNC(=O)c2cccc(C)c2)c1`, the EC50 in [8] is greater than 10 µM.
In the case of `COc1ccc(-c2cccc(CN(C)C)c2)cc1S(=O)(=O)Nc1cccc(NCCNC(=O)c2ccccc2N(C)C)c1`, the EC50 in test [9] is greater than 10 µM; in test [8], 0.56 µM.
As for `COc1ccc(-c2cccc(C(=O)N(C)C)c2)cc1S(=O)(=O)Nc1cccc(N2CCN(C(=O)c3ccccc3N(C)C)CC2)c1`, the EC50 in [9] and in [8] was greater than 10 µM each time.
Turning to `COc1ccc(-c2cccc(C(=O)N(C)C)c2)cc1C(=O)Nc1cccc(NCCNC(=O)c2cccc(C)c2)c1`, the EC50 in test [9] is greater than 10 µM; in [8] it was 1.27 µM.
Regarding `COC(=O)N1CCC[C@H](NS(C)(=O)=O)[C@@H]1CO[C@H]1CC[C@@H](c2ccccc2)CC1` [DANAVOREXTON], in [10] (read-out: EC50), the EC50 was greater than 30 µM.
Turning to `COc1ccc(-c2cccc(C(=O)N(C)C)c2)cc1S(=O)(=O)Nc1cccc(N2CCN(C(=O)c3cccc(C)c3)CC2)c1`, the EC50 in test [9] and in test [8] was greater than 10 µM in each case.
`COc1ccc(-c2cccc(C(=O)N(C)c3ccccn3)c2)cc1S(=O)(=O)Nc1cccc(NCCNC(=O)c2cccc(C)c2)c1`: the EC50 in test [9] is greater than 10 µM.
With `COc1ccc(-c2cccc(C(=O)N(C)C)c2)cc1S(=O)(=O)Nc1cccc(CCNC(=O)c2ccccc2-n2nccn2)c1`, the EC50 in [10] (read-out: pEC50 (converted)) is less than 35.5 µM.
With `COc1ccc(-c2cccc(C(=O)N(C)C)c2)cc1S(=O)(=O)Nc1cccc(NCCNC(=O)c2ccccc2N(C)C)c1`, the EC50 was 0.824 µM in test [9] and 0.165 µM in [8]. Also, the result in [11], in test [12], in [15] and in test [16] was Active. Further, the result in test [13] and in test [14] was inactive.
Take `COc1ccc(-c2cccc(C(=O)NCc3ccccn3)c2)cc1S(=O)(=O)Nc1cccc(NCCNC(=O)c2cccc(C)c2)c1`: the EC50 in [9] was greater than 10 µM.
In the case of `Cc1ccc(Cn2c(=N)n(CC(O)c3ccc(Cl)c(Cl)c3)c3ccccc32)cc1` (stereo not drawn), the EC50 in [10] (read-out: EC50) and in test [17] was greater than 3.2 µM in each case.
As for `COc1ccc(-c2cccc(C(=O)N(C)Cc3ccncc3)c2)cc1C(=O)Nc1cccc(NCCNC(=O)c2cccc(C)c2)c1`, the EC50 was greater than 10 µM in test [9] and 0.863 µM in [8].
The like results for `COc1ccc(-c2cccc(C(=O)N(C)C)c2)cc1S(=O)(=O)Nc1cccc(NCC(C)NC(=O)c2cccc(C)c2)c1` (stereo not drawn) were, in that order, 0.666 µM and 0.376 µM.
`COc1ccc(-c2cccc(C(=O)N(C)Cc3ccccc3)c2)cc1S(=O)(=O)Nc1cccc(NCCNC(=O)c2cccc(C)c2)c1`: in [9], the EC50 was greater than 10 µM.
